From PubChem
STAT1 inh-1 = STAT1 signaling inhibitors, primary screen, cell-based, HTS, luciferase reporter; NIH 3T3 STAT1-luciferase reporter, IFN-gamma, luminescence; 200,000 compounds, 0.35% hits; inhibition, % at 5.5 µM;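 active = inhibition above a set limit, the mean inhibition across all tested compounds plus 3 SD, cut at about 34% in these data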;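 also: 0% = IFN-gamma with DMSO and 100% = IFN-gamma with 300 µM nifuroxazide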
STAT3 act = IL-6 driven STAT3 reporter potentiators, primary screen, U3A cells, luciferase, luminescence, MLSCN library; activation (% of control), % at 5.6 µM; IL-6 STAT3-luciferase reporter; 100% = signal with IL-6 EC80 alone; 190,000 compounds, 0.91% hits;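 active = activation above the screen-wide mean of compound activation plus 3 SD, cut at about 130% in these data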;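 also: 0% = background luminescence of wells with medium and substrate only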
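Material: STAT3-luciferase reporter U3A cells. Controls: IL-6-treated wells, 100% activation. Read-out: % activation versus median of IL-6-stimulated wells. Probe or stimulus: IL-6 stimulus at 33 ng/mL final. Timing: compound 1 h, then IL-6 6 h at 37 °C. Signal: reporter luminescence signal.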
STAT3 blocker = IL-6 driven STAT3 reporter inhibitors, primary screen, U3A cells, luciferase, luminescence, MLSCN library | IL-6 STAT3-luciferase reporter; host cell line lacks STAT1 | inhibition, % at 5.5 µM | 190,000 compounds, 0.89% hits | AID 862, 2007;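 active = inhibition above the mean inhibition across all screened compounds plus 3 SD, cut at about 44% in these data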;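 also: 0% = DMSO only wells and 100% = 100 µM nifuroxazide control wells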
NF-kB neuron act = activators of NF-kB expression in neurons, primary screen, cell-based, HTS; human neuronal cells, NF-kB reporter expression; active compounds read high; fold change at 12.5 µM; 190,000 compounds, 1.6% hits; AID 1239, 2008; in the data active = fold change above about 3.3
APP 5'UTR act = activators of APP 5'UTR luciferase reporter, primary screen, SH-SY5Y cells; AID 1276, 2008; SH-SY5Y APP 5'UTR luciferase reporter, luminescence; zero percent = DMSO vehicle wells; activation, % at 2 µM; 190,000 compounds, 1% hits;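 active = activation above a set limit, based on mean plus 3 SD of controls, cut at about 140% in these data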
STAT1 activator = STAT1 signaling activators, primary screen, cell-based, HTS, luciferase reporter | NIH 3T3 STAT1-luciferase reporter, IFN-gamma, luminescence; 100% = IFN-gamma alone, no compound | activation (% of control), % at 5.5 µM | 200,000 compounds, 2.6% hits;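 active = activation above the screen-wide mean activation plus 3 SD, cut at about 130% in these data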;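 also: raw ratio to IFN-gamma control signal so 100% means no change and 0% no light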
STAT1 inh-2 = STAT1 signaling inhibitors, confirmation, cell-based, HTS, luciferase reporter; shares compounds with STAT1 inh-1; NIH 3T3 STAT1-luciferase reporter, IFN-gamma, luminescence; inhibition, % at 5.5 µM; 200 compounds, 55% hits; AID 1263, 2008;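 active = triplicate mean inhibition exceeding the hit cutoff computed for the primary STAT1 screen, cut at about 35% in these data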;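 also: 0% = DMSO with IFN-gamma and 100% = 300 µM nifuroxazide with IFN-gamma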
NFkB inh STAT1ct = NF-kB reporter inhibitors, TNF-alpha stimulated, counter-screen for STAT1 inhibitor project, cell-based, HEK293T, luciferase luminescence. 200 compounds, 30% hits. shares compounds with STAT1 inh-1. inhibition, % at 5.7 µM. TNF-alpha induced;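 active = inhibition above the mean of solvent-only control wells plus 3 SD of those wells, cut at about 15% in these data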;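 also: 0% = DMSO with TNF-alpha and 100% = MG-132 control with TNF-alpha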
STAT3 inh 2 = STAT3 reporter inhibition by STAT1 hits, counter-screen for STAT1 inhibitor project, U3A cells, luciferase, luminescence, triplicate | inhibition, % at 5.7 µM | 200 compounds, 20% hits | AID 1310, 2008 | IL-6 STAT3 luciferase reporter; cells lacking STAT1 | shares compounds with STAT1 inh-1;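 active = inhibition above the mean of solvent-only control wells plus 3 SD, set per campaign, cut at about 25% in these data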;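 also: 0% = IL-6 plus DMSO and 100% = IL-6 plus nifuroxazide control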
Starred values were filed as active, the others as inactive; · = no result shown. In the library only some 4.9% were active in any assay of this set; here they are far more common.

SMILES | STAT1 inh-1 | STAT3 act | STAT3 blocker | NF-kB neuron act | APP 5'UTR act | STAT1 activator | STAT1 inh-2 | NFkB inh STAT1ct | STAT3 inh 2
Cn1nc(C(F)(F)F)cc1C(=O)NC1CCCCCC1 | 0 | 103 | -2 | 1.2 | 18 | 100 | · | · | ·
COc1ccc(/C=N/Nc2ccc(C(=O)O)cc2)cc1Br | 61* | 66 | 42 | 2.7 | 133 | 42 | -56 | 49* | -137
COc1cc(N2CCCC2)c(OC)cc1/C=c1/sc2nc3ccccc3n2c1=O | 0 | 114 | -14 | 0.9 | 18 | 100 | · | · | ·
CCn1cnc2c(oc3ccccc32)c1=O | 1 | 102 | -2 | 1.5 | 2 | 100 | · | · | ·
CCOC(=O)Cc1cc(=O)n2[nH]cc(-c3ccc(Cl)cc3)c2n1 | -3 | 101 | 2 | 1.1 | -14 | 100 | · | · | ·
CC(=O)N1CCN(S(=O)(=O)c2ccc(F)c(Cl)c2)CC1 | -9 | 94 | 10 | 0.74 | -17 | 106 | · | · | ·
Cc1ccc2[nH]c3c(N4CCN(Cc5ccccc5)CC4)ncnc3c2c1 | 36* | 79 | 30 | 0.31 | 9 | 67 | 40* | 9 | 16
CCN(CC)C(=N)N1c2ccccc2CCC1C (centres undefined) | 0 | 105 | -4 | 1.1 | 3 | 98 | · | · | ·
Cc1cc(SCn2nnc3ccccc3c2=O)nc2ccccc12 | -6 | 102 | -1 | 1.9 | -2 | 105 | · | · | ·
CCOC(=O)c1c(C)nc2c(C)cccn12 | -3 | 90 | 12 | 1.1 | -10 | 98 | · | · | ·
COc1cccc(C2c3[nH]c4ccccc4c3CCN2Cc2cnc(C)s2)c1OC (centres undefined) | 60* | 129 | -27 | · | 7 | 45 | 15 | 12 | -27
Cc1cc(C)n(S(=O)(=O)/C=C/c2ccccc2)n1 | 38* | 78 | 29 | 0.96 | -17 | 65 | 42* | -3 | 4
CCOc1ccc(/C=C/C(=O)c2cc(Br)ccc(=O)c2O)cc1 | 7 | 112 | -15 | 1.3 | -8 | 94 | · | · | ·
Cc1ccc(OCCN2C(=O)C(=O)c3cccc(C)c32)cc1 | -5 | 90 | 13 | 2.1 | -13 | 103 | · | · | ·
COc1ccc(-n2c(SCc3ccccn3)nc3c(c2=O)SCC3)cc1OC | 40* | 107 | 5 | 0.86 | -14 | 63 | 30 | -2 | -24
c1ccc(CN2CCN(c3ncnc4c3[nH]c3ccccc34)CC2)cc1 | 41* | 103 | 8 | 0.27 | -6 | 63 | 48* | 22* | 16
CCC(C)(C)NC(=O)c1cccc(NC(=O)C(C)C)c1 | -6 | 98 | 14 | 0.97 | 19 | 104 | · | · | ·
Cc1ccc(-n2nnc(-c3nccs3)n2)cc1 | 83* | · | · | 2.5 | 118 | 24 | 49* | 76* | 85*
Cc1ccc2sc(-c3ccc(NC(=O)/C=C\C(=O)O)cc3)nc2c1 | 43* | 86 | 19 | 5.4* | 197* | 59 | -91 | -36 | -21
Cc1ccc(-c2csc3ncnc(Sc4nnc(CN5CCCCCC5=O)o4)c23)cc1 | 44* | 81 | 27 | 0.35 | -26 | 60 | 56* | 12 | 21
CCCCC(=O)N/N=C(C)/C=C/c1ccccc1F | 45* | 99 | 6 | 1.2 | 18 | 58 | 14 | -11 | -37
O=C(OCc1nc2ccccc2s1)c1ccc(Br)o1 | -8 | 120 | -20 | 1.3 | 22 | 107 | · | · | ·
